Data from ChEMBL document CHEMBL2034857, “Discovery of the macrocycle (9E)-15-(2-(pyrrolidin-1-yl)ethoxy)-7,12,25-trioxa-19,21,24-triaza-tetracyclo[18.3.1.1(2,5).1(14,18)]hexacosa-1(24),2,4,9,14(26),15,17,20,22-nonaene (SB1578), a potent inhibitor of janus kinase 2/fms-like tyrosine kinase-3 (JAK2/FLT3) for the treatment of rheumatoid …” (J Med Chem, 2012).

Tests used:
[1] = Antiproliferative activity against human SET2 cells expressing JAK2 V617F mutan; format: functional, cell-based; details: SET-2
[2] = molecular target: Cyclin-dependent kinase 2 (Homo sapiens, UniProt P24941); experiment: Inhibition of recombinant CDK2 using RbING as substrate after 2 hrs by luminometric assay
[3] = molecular target: Tyrosine-protein kinase JAK1 (Homo sapiens, UniProt P23458); experiment: Inhibition of recombinant JAK1 using poly(Glu,Ala,Tyr) as substrate after 2 hrs by luminometric assay
[4] = molecular target: Tyrosine-protein kinase JAK2 (Homo sapiens, UniProt O60674); experiment: Inhibition of recombinant JAK2 using poly(Glu,Ala,Tyr) as substrate after 2 hrs by luminometric assay
[5] = Efflux ratio of apparent permeability across human Caco2 cells at 10 uM after 120 mins by LC-MS/MS analysis; format: ADME, cell-based; details: Caco-2
Summary of the method: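 Caco-2 monolayers (passage 40–60) seeded at 1 × 10⁵ cells/cm², used on day 20; HBSS pH 7.4 with 25 mM HEPES and 4.45 mM glucose, 37 °C, 5% CO₂; 10 μM final (1% DMSO) dosed apical or basolateral, 120 min; both compartments quantified by LC-MS/MS; duplicate; reference compounds as controls; monolayer integrity by lucifer yellow permeation.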

[6] = molecular target: Cytochrome P450 3A4 (Homo sapiens, UniProt P08684); experiment: Inhibition of CYP3A4 in human liver microsomes using testosterone as substrate by fluorescence detection assay; format: ADME, Microsome
Summary of the method: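 Human liver microsomes at 0.25 mg/mL for CYP3A4, incubated with test compound at 0.001, 0.01, 0.1, 1.0, 5, 10 and 25 μM. IC50 is the concentration giving 50% inhibition, calculated from the decrease in metabolite formation relative to vehicle control.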

[7] = molecular target: Cytochrome P450 2D6 (Homo sapiens, UniProt P10635); experiment: Inhibition of CYP2D6 in human liver microsomes using dextromethorphan as substrate by fluorescence detection assay; format: ADME, Microsome
Summary of the method: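 Seven-point concentration series (0.001, 0.01, 0.1, 1.0, 5, 10 and 25 μM) incubated with human liver microsomes. IC50 is the concentration giving 50% inhibition, calculated from the decrease in metabolite formation relative to vehicle control.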

[8] = Plasma protein binding in monkey at 1000 ng/mL by equilibrium dialysis; format: ADME, cell-free, Macaca mulatta; details: rhesus monkey, read-out: PPB (converted)
Summary of the method: (§1)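 Equilibrium dialysis of plasma (mouse, rat, dog, monkey, human) spiked to 1000 ng/mL final against PBS, 4 h at 37 °C; buffer side extracted with MTBE in triplicate and analyzed by LC-MS/MS.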

[9] = Plasma protein binding in rat at 1000 ng/mL by equilibrium dialysis; format: ADME, cell-free; details: read-out: PPB (converted); summary of the method: as §1
[10] = Plasma protein binding in dog at 1000 ng/mL by equilibrium dialysis; format: ADME, cell-free, Canis lupus familiaris; details: read-out: PPB (converted); summary of the method: as §1
[11] = Tmax in BALB/c nude mouse at 50 mg/kg, po; format: ADME, organism-based; parameters: dose 50 mg/kg, route oral; details: in vivo
Summary of the method: (§2)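 Single oral dose by gavage as suspension in 0.5% methylcellulose/0.1% Tween 80 (mouse, rat, monkey) or in gelatin capsules (dog). Serial blood samples taken from 0 to 24 h into K3EDTA tubes; plasma stored at −70 °C until analysis. Parameters derived by noncompartmental methods. Rat, dog and monkey n = 3; mouse values estimated from mean concentration-time data, n = 3 mice per time point.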

[12] = AUC (0 to infinity) in BALB/c nude mouse at 50 mg/kg, po; format: ADME, organism-based; parameters: time infinity, dose 50 mg/kg, route oral; details: plasma
Summary of the method: (§3)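 Single oral gavage at 50 (mouse, rat), 5 (dog) or 20 (monkey) mg/kg; rodents and monkeys received suspensions in 0.5% methylcellulose/0.1% Tween 80, dogs gelatin capsules. Serial blood taken 0–24 h into K3EDTA, plasma stored at −70 °C. Parameters estimated by noncompartmental analysis, n = 3 per species (mouse values from mean concentration–time data, 3 mice per time point).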

[13] = Oral bioavailability in BALB/c nude mouse at 50 mg/kg; format: ADME, organism-based; details: in vivo; summary of the method: as §3
[14] = Terminal half life in Wistar rat at 50 mg/kg, po; format: ADME, organism-based; parameters: dose 50 mg/kg, route oral; details: in vivo, read-out: beta t1/2 (converted); summary of the method: as §2
[15] = Tmax in beagle dog at 5 mg/kg, po; format: ADME, organism-based, Canis lupus familiaris; parameters: dose 5 mg/kg, route oral; details: in vivo; summary of the method: as §2
[16] = AUC (0 to infinity) in beagle dog at 5 mg/kg, po; format: ADME, organism-based, Canis lupus familiaris; parameters: time infinity, dose 5 mg/kg, route oral; details: plasma; summary of the method: as §3
[17] = Oral bioavailability in beagle dog at 5 mg/kg; format: ADME, organism-based, Canis lupus familiaris; details: in vivo; summary of the method: as §3
[18] = Cmax in rhesus monkey at 20 mg/kg, po; format: ADME, organism-based, Macaca mulatta; parameters: dose 20 mg/kg, route oral; details: in vivo; summary of the method: as §3
[19] = Tmax in rhesus monkey at 20 mg/kg, po; format: ADME, organism-based, Macaca mulatta; parameters: dose 20 mg/kg, route oral; details: in vivo; summary of the method: as §2

Chain of Tyrosine-protein kinase JAK2 (O60674 whole entry): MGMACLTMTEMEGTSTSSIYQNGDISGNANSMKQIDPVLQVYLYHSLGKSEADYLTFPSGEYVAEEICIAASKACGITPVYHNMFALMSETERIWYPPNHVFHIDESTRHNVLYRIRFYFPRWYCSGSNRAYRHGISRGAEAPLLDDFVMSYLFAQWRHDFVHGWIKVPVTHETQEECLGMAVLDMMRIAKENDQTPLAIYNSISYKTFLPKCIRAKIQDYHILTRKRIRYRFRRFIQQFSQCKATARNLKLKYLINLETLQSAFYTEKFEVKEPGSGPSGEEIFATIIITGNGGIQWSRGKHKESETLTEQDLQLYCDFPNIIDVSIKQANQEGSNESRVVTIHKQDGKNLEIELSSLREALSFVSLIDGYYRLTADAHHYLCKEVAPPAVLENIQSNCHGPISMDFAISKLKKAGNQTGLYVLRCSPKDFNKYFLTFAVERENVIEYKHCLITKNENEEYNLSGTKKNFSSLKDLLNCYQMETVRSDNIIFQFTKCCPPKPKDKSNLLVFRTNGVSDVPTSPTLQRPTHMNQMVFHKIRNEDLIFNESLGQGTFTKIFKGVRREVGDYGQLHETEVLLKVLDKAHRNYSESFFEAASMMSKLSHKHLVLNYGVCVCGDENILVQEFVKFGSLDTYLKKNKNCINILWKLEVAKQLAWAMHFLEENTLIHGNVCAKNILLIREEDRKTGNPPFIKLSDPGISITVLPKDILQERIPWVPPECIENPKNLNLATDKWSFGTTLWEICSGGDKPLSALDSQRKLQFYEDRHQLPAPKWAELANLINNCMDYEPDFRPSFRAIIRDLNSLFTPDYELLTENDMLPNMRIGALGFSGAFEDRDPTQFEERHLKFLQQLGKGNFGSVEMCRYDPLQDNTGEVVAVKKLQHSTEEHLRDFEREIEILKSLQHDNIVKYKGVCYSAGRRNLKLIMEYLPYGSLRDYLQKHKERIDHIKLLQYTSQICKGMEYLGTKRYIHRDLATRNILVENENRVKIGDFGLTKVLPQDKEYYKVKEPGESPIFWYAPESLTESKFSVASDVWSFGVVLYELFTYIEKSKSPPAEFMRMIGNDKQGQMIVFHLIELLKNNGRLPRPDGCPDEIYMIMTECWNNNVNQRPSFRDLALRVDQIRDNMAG
Chain of Cytochrome P450 3A4 (P08684 whole entry): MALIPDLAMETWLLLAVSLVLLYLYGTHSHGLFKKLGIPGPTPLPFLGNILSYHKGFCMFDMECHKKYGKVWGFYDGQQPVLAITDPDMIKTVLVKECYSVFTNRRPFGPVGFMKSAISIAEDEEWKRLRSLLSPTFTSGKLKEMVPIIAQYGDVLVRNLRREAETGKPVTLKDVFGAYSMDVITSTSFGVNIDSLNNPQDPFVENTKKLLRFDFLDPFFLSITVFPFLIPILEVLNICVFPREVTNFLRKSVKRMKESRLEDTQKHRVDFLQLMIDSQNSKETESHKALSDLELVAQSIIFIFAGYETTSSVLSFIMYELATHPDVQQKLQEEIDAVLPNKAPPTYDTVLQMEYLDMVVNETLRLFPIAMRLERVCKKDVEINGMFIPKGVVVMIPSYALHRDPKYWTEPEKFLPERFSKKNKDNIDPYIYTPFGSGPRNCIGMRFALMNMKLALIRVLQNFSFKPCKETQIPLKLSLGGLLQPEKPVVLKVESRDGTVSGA
Chain of Cytochrome P450 2D6 (P10635 whole entry): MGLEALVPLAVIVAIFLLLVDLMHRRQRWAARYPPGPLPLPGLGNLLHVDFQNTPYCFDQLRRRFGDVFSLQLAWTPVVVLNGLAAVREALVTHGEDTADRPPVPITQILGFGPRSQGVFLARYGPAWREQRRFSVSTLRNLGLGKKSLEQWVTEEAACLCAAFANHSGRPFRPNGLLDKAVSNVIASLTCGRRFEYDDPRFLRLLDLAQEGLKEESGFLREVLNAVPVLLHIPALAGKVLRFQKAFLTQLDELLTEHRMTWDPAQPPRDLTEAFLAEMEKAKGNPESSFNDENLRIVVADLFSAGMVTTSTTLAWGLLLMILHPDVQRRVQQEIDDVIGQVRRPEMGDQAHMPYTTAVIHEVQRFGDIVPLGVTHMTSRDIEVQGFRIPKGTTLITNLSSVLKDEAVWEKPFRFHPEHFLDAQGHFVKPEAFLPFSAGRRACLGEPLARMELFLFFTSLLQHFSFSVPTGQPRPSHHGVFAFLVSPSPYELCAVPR
Chain of Tyrosine-protein kinase JAK1 (P23458 whole entry): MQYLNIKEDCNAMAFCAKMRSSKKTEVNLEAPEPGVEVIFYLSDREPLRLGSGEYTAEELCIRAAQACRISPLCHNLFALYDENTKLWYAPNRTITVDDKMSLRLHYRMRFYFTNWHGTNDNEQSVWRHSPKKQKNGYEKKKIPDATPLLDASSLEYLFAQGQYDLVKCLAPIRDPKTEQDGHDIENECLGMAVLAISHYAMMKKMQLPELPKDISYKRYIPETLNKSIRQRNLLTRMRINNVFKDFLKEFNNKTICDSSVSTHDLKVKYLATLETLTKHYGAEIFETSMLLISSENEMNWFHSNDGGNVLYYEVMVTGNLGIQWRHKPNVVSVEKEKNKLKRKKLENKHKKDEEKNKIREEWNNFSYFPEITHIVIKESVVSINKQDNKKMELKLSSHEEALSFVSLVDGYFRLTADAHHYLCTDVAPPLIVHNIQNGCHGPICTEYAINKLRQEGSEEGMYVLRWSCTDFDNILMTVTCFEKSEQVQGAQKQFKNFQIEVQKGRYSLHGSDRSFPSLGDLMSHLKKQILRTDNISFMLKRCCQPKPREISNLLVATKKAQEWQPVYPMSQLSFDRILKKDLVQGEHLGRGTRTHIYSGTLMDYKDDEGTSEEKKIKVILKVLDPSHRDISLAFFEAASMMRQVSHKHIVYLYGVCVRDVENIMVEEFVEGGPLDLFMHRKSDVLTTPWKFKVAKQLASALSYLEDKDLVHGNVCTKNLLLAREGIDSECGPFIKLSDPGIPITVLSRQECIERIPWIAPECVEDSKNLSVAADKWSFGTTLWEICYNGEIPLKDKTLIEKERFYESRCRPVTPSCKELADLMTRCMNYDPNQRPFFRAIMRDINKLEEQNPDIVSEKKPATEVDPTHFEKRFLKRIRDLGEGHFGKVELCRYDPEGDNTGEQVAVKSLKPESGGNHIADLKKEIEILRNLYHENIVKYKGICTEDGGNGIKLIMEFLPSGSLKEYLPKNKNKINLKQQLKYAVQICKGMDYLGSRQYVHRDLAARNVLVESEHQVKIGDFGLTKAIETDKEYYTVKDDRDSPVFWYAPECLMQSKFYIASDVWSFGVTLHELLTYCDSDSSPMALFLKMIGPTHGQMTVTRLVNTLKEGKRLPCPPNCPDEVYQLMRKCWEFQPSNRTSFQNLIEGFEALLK

Which results are given for `C1=C2COC/C=C/COCc3cc(ccc3OCCN3CCCC3)Nc3nccc(n3)C(=C1)O2` (mixture of isomers) [CT-1578]?
IC50 [1]: 246 nM; IC50 [2]: 7000 nM; IC50 [3]: 2700 nM; IC50 [4]: 46 nM; efflux ratio at 2 h, 10 µM [5]: 1.1; IC50 [6]: > 10000 nM; IC50 [7]: > 10000 nM; fraction unbound at 1000 ng/mL [8]: 0.013; fraction unbound at 1000 ng/mL [9]: 0.127; fraction unbound at 1000 ng/mL [10]: 0.127; Tmax [11]: 0.5 h; AUC(0-inf) [12]: 2020 ng·h/mL; bioavailability [13]: 34%; half-life [14]: 3.6 h; Tmax [15]: 3 h; AUC(0-inf) [16]: 96 ng·h/mL; bioavailability [17]: 6%; Cmax [18]: 1980 ng/mL; Tmax [19]: 2 h
